Data on 6 molecules can be found in ChEMBL document CHEMBL1144439, “A novel class of in vivo active anticancer agents: achiral seco-amino- and seco-hydroxycyclopropylbenz[e]indolone (seco-CBI) analogues of the duocarmycins and CC-1065” (J Med Chem, 2005).

One experiment relates to L1210. Briefly: The concentration required for inhibiting the growth of the murine L1210 leukemia cells by 50%. The class given is functional, cell-based. Conditions: Mus musculus. Summed up:
(§1)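 MTT growth inhibition in murine lines grown in DMEM with 10% FBS, HEPES, glutamine, pen/strep at 37 °C, 5% CO2. Seeded 80 000 cells/well, continuous drug exposure (DMSO stock diluted in DMEM) for 72 h, quadruplicate wells per concentration. MTT added for 4 h, formazan dissolved in acid 2-propanol, read at 570 nm (reference 630 nm). IC50 extrapolated from averaged absorbance curves.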

A short description of experiment [1]: The concentration required for inhibiting the growth of the murine B16-F0 melanoma cells by 50%. The class given is functional. Conditions: Mus musculus, B16F0. Summed up:
as §1

A further experiment deals with K562. Description: The concentration required for inhibiting the growth of the human K562 chronic myeloid leukemia cells by 50%. The class given is functional, cell-based. Summed up:
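Drug exposure was […] in the dark, then cells were washed and plated at 10⁴ cells/well, eight wells per sample, and incubated 4 days. MTT was added for 5 h, formazan dissolved in DMSO and read at 550 nm.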

In general, IC50 refers to the concentration needed to halve the response being measured. A low value points to greater potency in that assay. Consider `COc1cc2cc(C(=O)Nc3cc(N)c4ccccc4c3CCO)[nH]c2c(OC)c1OC`, for which the half-maximal inhibitory concentration (IC50) in the experiment with L1210 is 41000 nM; in experiment [1], 60000 nM. For the molecule `Nc1cc(NC(=O)c2cc3cc(NC(=O)c4cc5ccccc5o4)ccc3[nH]2)c(CCCl)c2ccccc12`, the IC50 in the experiment with L1210 was found to be 87 nM; in experiment [1], 43 nM. The like results for `COc1ccc(/C=C/C(=O)Nc2cc(N)c3ccccc3c2CCCl)c(OC)n1` were, in that order, 180 nM and 62 nM. Molecule `COc1cc2cc(C(=O)NC3=C(CCCl)CCC(O)=C3)[nH]c2c(OC)c1OC` registered a half-inhibitory concentration (IC50) with K562 of 1430 nM. Regarding `COc1cc2cc(C(=O)Nc3cc(NCc4ccccc4)c4ccccc4c3CCCl)[nH]c2c(OC)c1OC`, it took 5400 nM to reach half-maximal inhibition in experiment [1] (IC50). That is a single-digit micromolar value. For the molecule `COc1ccc(/C=C/C(=O)Nc2cc(N)c3ccccc3c2CCCl)nc1`, the values for the IC50 (in the experiment with L1210; in experiment [1]) were 550 nM and 750 nM, respectively.
